ChEMBL document CHEMBL1123433, “Synthesis of anthraquinonyl glucosaminosides and studies on the influence of aglycone hydroxyl substitution on superoxide generation, DNA binding, and antimicrobial properties” (J Med Chem, 1986)
Values after ≈ are worked out from the molar mass of the structure shown.

Key:
Assay type in all cases: functional
Bacillus cereus = assay: Compound was tested for antibacterial activity against Bacillus cereus WSU-60
In short: (§1)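 MICs were found by agar dilution. Test compounds were dissolved in water or in dimethyl sulfoxide, and the mixture was added to the agar before it set.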

[1] = test system: Staphylococcus epidermidis; assay: Compound was tested for antibacterial activity against Staph. epidermidis ATCC 12228; in short: as §1
Staphylococcus aureus [2] = assay: Compound was tested for antibacterial activity against Staphylococcus aureus ATCC 25923; in short: as §1
Streptococcus pyogenes = assay: Compound was tested for antibacterial activity against Strep. pyogenes ATCC 19615; in short: as §1
Rattus norvegicus = organism: Rattus norvegicus; assay: Compound was tested for effect of glycoside on superoxide production in rat heart sarcosomes; set-up: unit not given here
In short: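 Male Sprague-Dawley rat ventricles were homogenized in 100 mM KCl, 5 mM histidine, pH 7.3. The microsomal (sarcosomal) pellet was taken at 100000g and resuspended in 0.15 M K3PO4, 1 mM EDTA, pH 7.4. Sarcosomes came from six rats prepared concurrently. Each 1 mL reaction held acetylated cytochrome c (38-53 nmol), 300-500 µg protein and 0.1 mM compound. NADPH started the reaction. A550 rise was followed at 37 °C and reported as mean ± SEM, N = 3, with an F test.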

[3] = test system: Corynebacterium diphtheriae; assay: Compound was tested for antibacterial activity against Corynebacterium diphtheria WSU; in short: as §1
Staphylococcus aureus [4] = assay: Compound was tested for antibacterial activity against Staphylococcus aureus ATCC 9144; in short: as §1
Staphylococcus aureus [5] = assay: Compound was tested for antibacterial activity against Staphylococcus aureus WSU-196E; in short: as §1
Bacillus subtilis = assay: Compound was tested for antibacterial activity against Bacillus subtilis ATCC E6051; in short: as §1

| SMILES | MIC (Bacillus cereus) | MIC [1] | MIC (Staphylococcus aureus [2]) | MIC (Streptococcus pyogenes) | MIC [3] | MIC (Staphylococcus aureus [4]) | MIC (Staphylococcus aureus [5]) | MIC (Bacillus subtilis) | Activity (Rattus norvegicus) |
| --- | --- | --- | --- | --- | --- | --- | --- | --- | --- |
| NC1C(OCc2cc(O)c3c(c2)C(=O)c2cccc(O)c2C3=O)OC(O)C(O)C1O (configuration not stated) | 200 µg/mL (≈ 479 µM) | 20 µg/mL (≈ 47.9 µM) | > 200 µg/mL | 10 µg/mL (≈ 24 µM) | 100 µg/mL (≈ 240 µM) | 50 µg/mL (≈ 120 µM) | > 200 µg/mL | > 200 µg/mL | 10.1 |
| NC1C(OCc2ccc3c(c2)C(=O)c2ccccc2C3=O)OC(O)C(O)C1O (configuration not stated) | > 200 µg/mL | 200 µg/mL (≈ 519 µM) | > 200 µg/mL | 100 µg/mL (≈ 259 µM) | > 200 µg/mL | > 200 µg/mL | > 200 µg/mL | > 200 µg/mL | 2.31 |
| NC1C(OCc2ccc3c(c2O)C(=O)c2ccccc2C3=O)OC(O)C(O)C1O (configuration not stated) | 100 µg/mL (≈ 249 µM) | 20 µg/mL (≈ 49.8 µM) | 200 µg/mL (≈ 498 µM) | 20 µg/mL (≈ 49.8 µM) | 100 µg/mL (≈ 249 µM) | 200 µg/mL (≈ 498 µM) | 200 µg/mL (≈ 498 µM) | 50 µg/mL (≈ 125 µM) | 5.49 |

Compounds with a lower MIC (Bacillus cereus), results first:

| MIC (Bacillus cereus) | MIC [1] | MIC (Staphylococcus aureus [2]) | MIC (Streptococcus pyogenes) | MIC [3] | MIC (Staphylococcus aureus [4]) | MIC (Staphylococcus aureus [5]) | MIC (Bacillus subtilis) | SMILES | Activity (Rattus norvegicus) |
| --- | --- | --- | --- | --- | --- | --- | --- | --- | --- |
| 50 µg/mL (≈ 120 µM) | 20 µg/mL (≈ 47.9 µM) | 100 µg/mL (≈ 240 µM) | 10 µg/mL (≈ 24 µM) | 100 µg/mL (≈ 240 µM) | 50 µg/mL (≈ 120 µM) | > 200 µg/mL | 50 µg/mL (≈ 120 µM) | NC1C(OCc2cc(O)c3c(c2O)C(=O)c2ccccc2C3=O)OC(O)C(O)C1O (configuration not stated) | 12.8 |
| 50 µg/mL (≈ 120 µM) | 50 µg/mL (≈ 120 µM) | 100 µg/mL (≈ 240 µM) | 50 µg/mL (≈ 120 µM) | 50 µg/mL (≈ 120 µM) | 200 µg/mL (≈ 479 µM) | 200 µg/mL (≈ 479 µM) | 50 µg/mL (≈ 120 µM) | NC1C(OCc2ccc3c(c2O)C(=O)c2c(O)cccc2C3=O)OC(O)C(O)C1O (configuration not stated) | 10.5 |
| < 5 µg/mL | < 5 µg/mL | 20 µg/mL (≈ 37.9 µM) | < 5 µg/mL | < 5 µg/mL | < 5 µg/mL | < 5 µg/mL | < 5 µg/mL | COc1cccc2c1C(=O)c1c(O)c3c(c(O)c1C2=O)C[C@@](O)(C(C)=O)C[C@@H]3O[C@H]1C[C@H](N)[C@H](O)[C@H](C)O1 [DAUNORUBICIN] | 2.76 |
| 10 µg/mL (≈ 18.4 µM) | < 5 µg/mL | 200 µg/mL (≈ 368 µM) | < 5 µg/mL | 20 µg/mL (≈ 36.8 µM) | 20 µg/mL (≈ 36.8 µM) | 10 µg/mL (≈ 18.4 µM) | 20 µg/mL (≈ 36.8 µM) | COc1cccc2c1C(=O)c1c(O)c3c(c(O)c1C2=O)C[C@@](O)(C(=O)CO)C[C@@H]3O[C@H]1C[C@H](N)[C@H](O)[C@H](C)O1 [DOXORUBICIN] |  |
